Data as given in ChEMBL document CHEMBL3085674, “Synthesis of some dihydropyrimidine-based compounds bearing pyrazoline moiety and evaluation of their antiproliferative activity” (Eur J Med Chem, 2013).

Columns and labels:
Type in all cases: functional, cell-based
MDA-MB-231 = test: Antiproliferative activity against human MDA-MB-231 cells after 72 hrs by cell titer glo assay; details: MDA-MB-231, 72 h
In short: (§1)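 ATCC tumour cells kept in RPMI 1640 with 5% FBS, 2 mM glutamine, streptomycin and amphotericin at 37 °C, 5% CO2. Cells were trypsinised at 70–90% confluence and used only at >95% Trypan blue viability. Seeded at 5000 cells/well, rested 18–24 h, then dosed from DMSO stocks (0.1% DMSO final). ATP luminescence was read after 72 h. IC50 came from dose–response curves of 8 concentrations, four replicates each.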

HT-29 = test: Antiproliferative activity against human HT-29 cells after 72 hrs by cell titer glo assay; details: HT-29, 72 h; in short: as §1
MCF7 = test: Antiproliferative activity against human MCF7 cells after 72 hrs by cell titer glo assay; details: MCF7, 72 h; in short: as §1
A549 = test: Antiproliferative activity against human A549 cells after 72 hrs by cell titer glo assay; details: A549, 72 h; in short: as §1

SMILES | IC50 (MDA-MB-231) | IC50 (HT-29) | IC50 (MCF7) | IC50 (A549)
Cn1c(N2N=C(c3ccccc3)CC2c2ccccc2)nc(-c2ccc(Cl)cc2)c(C#N)c1=O (stereo unspecified) | 29.1 µM | 19.5 µM | 34.4 µM | 28.1 µM
Cn1c(N2N=C(c3ccc(Cl)cc3)CC2c2ccccc2)nc(-c2ccccc2)c(C#N)c1=O (stereo unspecified) | 10.6 µM | 6.6 µM | 12.2 µM | 26.9 µM
Cn1c(N2N=C(c3ccccc3)CC2c2ccc(F)cc2)nc(-c2ccccc2)c(C#N)c1=O (stereo unspecified) | 11.8 µM | 8.15 µM | 38.1 µM | 39.2 µM
COc1ccc(C2CC(c3ccc(Cl)cc3)=NN2c2nc(-c3ccccc3)c(C#N)c(=O)n2C)cc1 (stereo unspecified) | 11.1 µM | 9.12 µM | 4.8 µM | 6.07 µM
Cn1c(N2N=C(c3ccccc3)CC2c2ccc(Cl)cc2)nc(-c2ccc(Cl)cc2)c(C#N)c1=O (stereo unspecified) | 25.1 µM | 15 µM | 46.3 µM | 24.7 µM
COc1ccc(C2=NN(c3nc(-c4ccccc4)c(C#N)c(=O)n3C)C(c3ccc(OC)cc3)C2)cc1 (stereo unspecified) | 16.2 µM | 9.42 µM | 127 µM | 26.5 µM
COc1ccc(C2CC(c3ccccc3)=NN2c2nc(-c3ccccc3)c(C#N)c(=O)n2C)cc1 (stereo unspecified) | 12.8 µM | 14.7 µM | 18 µM | 1.76 µM
Cn1c(N2N=C(c3ccccc3)CC2c2ccccc2)nc(-c2ccccc2)c(C#N)c1=O (stereo unspecified) | 3.99 µM | 2.49 µM | 35.4 µM | 52.9 µM
COc1ccc(C2CC(c3ccccc3)=NN2c2nc(-c3ccc(Cl)cc3)c(C#N)c(=O)n2C)cc1 (stereo unspecified) | 19.5 µM | 11 µM | 52.4 µM | 23.8 µM
Cn1c(N2N=C(c3ccccc3)CC2c2ccc(Cl)cc2)nc(-c2ccccc2)c(C#N)c1=O (stereo unspecified) | 28 µM | 19.2 µM | 3.28 µM | 3.25 µM
COc1cccc2c1C(=O)c1c(O)c3c(c(O)c1C2=O)C[C@@](O)(C(=O)CO)C[C@@H]3O[C@H]1C[C@H](N)[C@H](O)[C@H](C)O1 [DOXORUBICIN] |  | 2.75 µM |  | 3.13 µM

Results, then the compound that gave them:

IC50 (MDA-MB-231) | IC50 (HT-29) | IC50 (MCF7) | IC50 (A549) | SMILES
24.8 µM | 15.1 µM | 27.3 µM | 35.6 µM | COc1ccc(C2CC(c3ccc(Cl)cc3)=NN2c2nc(-c3ccc(Cl)cc3)c(C#N)c(=O)n2C)cc1 (stereo unspecified)
20.9 µM | 13.7 µM | 36.8 µM | 27.8 µM | Cn1c(N2N=C(c3ccccc3)CC2c2ccc(F)cc2)nc(-c2ccc(Cl)cc2)c(C#N)c1=O (stereo unspecified)
5.1 µM | 4.62 µM | 23.1 µM | 2 µM | Cc1ccc(C2=NN(c3nc(-c4ccccc4)c(C#N)c(=O)n3C)C(c3ccc(F)cc3)C2)cc1 (stereo unspecified)
28.3 µM | 18.2 µM | 99.8 µM | 39.7 µM | COc1ccc(C2=NN(c3nc(-c4ccc(Cl)cc4)c(C#N)c(=O)n3C)C(c3ccc(OC)cc3)C2)cc1 (stereo unspecified)
19.3 µM | 10.5 µM | 116 µM | 35.6 µM | Cc1ccc(C2=NN(c3nc(-c4ccc(Cl)cc4)c(C#N)c(=O)n3C)C(c3ccc(F)cc3)C2)cc1 (stereo unspecified)
12.4 µM | 8.72 µM | 25.3 µM | 43.9 µM | Cn1c(N2N=C(c3ccc(Cl)cc3)CC2c2ccccc2)nc(-c2ccc(Cl)cc2)c(C#N)c1=O (stereo unspecified)
